Laboratory results: ChEMBL document CHEMBL2176974, “A bactericidal guanidinomethyl biaryl that alters the dynamics of bacterial FtsZ polymerization” (J Med Chem, 2012)
Values after ≈ are worked out from the molar mass of the structure shown. Active and inactive are the calls of the source. No cut-off for these calls is given here.

Tests used:
[1] = molecular target: Tubulin beta chain (Sus scrofa) (UniProt P02554); conditions: 10 ug/mL
Staphylococcus aureus [2] = assay: microbe, parasite or virus in culture; type: functional; conditions: 8325-4, 24 h
Staphylococcus aureus [3] = assay: Antimicrobial activity against methicillin-resistant Staphylococcus aureus Mu3 incubated for 24 hrs by broth microdilution method; type: functional; conditions: Mu3, 24 h
Enterococcus faecalis [4] = assay: microbe, parasite or virus in culture; type: functional; conditions: ATCC 19433, 24 h
Staphylococcus aureus [5] = assay: microbe, parasite or virus in culture; type: functional; conditions: ATCC 33591, 24 h
Staphylococcus aureus [6] = assay: microbe, parasite or virus in culture; type: functional; conditions: ATCC 49951, 24 h
Staphylococcus aureus [7] = assay: microbe, parasite or virus in culture; type: functional; conditions: 8325-4, 24 h; remark: listed apart in the source
Enterococcus faecalis [8] = assay: microbe, parasite or virus in culture; type: functional; conditions: ATCC 51575, 24 h
[9] = molecular target: T1, Cell division protein FtsZ (Staphylococcus aureus) (UniProt P0A031); assay: Stimulation of Staphylococcus aureus FtsZ self-polymerization at 40 ug/mL by microtiter plate-based light scattering assay
T1 sequence (whole entry): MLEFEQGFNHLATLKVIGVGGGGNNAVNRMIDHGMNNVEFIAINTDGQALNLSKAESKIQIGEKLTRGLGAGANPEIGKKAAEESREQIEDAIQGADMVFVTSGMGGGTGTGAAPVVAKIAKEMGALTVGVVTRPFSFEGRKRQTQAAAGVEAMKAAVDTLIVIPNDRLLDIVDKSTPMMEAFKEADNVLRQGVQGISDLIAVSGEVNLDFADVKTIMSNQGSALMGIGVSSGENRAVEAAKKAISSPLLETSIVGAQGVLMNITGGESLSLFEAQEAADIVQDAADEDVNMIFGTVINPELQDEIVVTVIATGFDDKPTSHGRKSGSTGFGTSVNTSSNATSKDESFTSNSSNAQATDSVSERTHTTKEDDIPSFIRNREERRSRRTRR

[10] = molecular target: T1, Cell division protein FtsZ (Staphylococcus aureus); assay: Binding affinity to Staphylococcus aureus FtsZ expressed in Escherichia coli BL21 (DE3) by fluorescence anisotropy BoGTPgammaS competition assay
How it was run: (§1)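 Competition with fluorescent BoGTPγS. BoGTPγS (1 μM final) was mixed with 5 μM FtsZ and compound or unlabeled GTP at 0–40 μM. Buffer was 50 mM Tris·HCl pH 7.4, 50 mM KCl, 2 mM magnesium acetate. After 5 min at 25 °C, anisotropy was read at excitation 488 nm and emission 510 nm, in triplicate and averaged.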

Enterococcus faecalis [11] = assay: Binding affinity to Enterococcus faecalis FtsZ by fluorescence anisotropy BoGTPgammaS competition assay
How it was run: as §1

[12] = molecular target: T2, Cell division protein FtsZ (Escherichia coli K-12) (UniProt P0A9A6); assay: Binding affinity to Escherichia coli FtsZ by fluorescence anisotropy BoGTPgammaS competition assay
T2 sequence (whole entry): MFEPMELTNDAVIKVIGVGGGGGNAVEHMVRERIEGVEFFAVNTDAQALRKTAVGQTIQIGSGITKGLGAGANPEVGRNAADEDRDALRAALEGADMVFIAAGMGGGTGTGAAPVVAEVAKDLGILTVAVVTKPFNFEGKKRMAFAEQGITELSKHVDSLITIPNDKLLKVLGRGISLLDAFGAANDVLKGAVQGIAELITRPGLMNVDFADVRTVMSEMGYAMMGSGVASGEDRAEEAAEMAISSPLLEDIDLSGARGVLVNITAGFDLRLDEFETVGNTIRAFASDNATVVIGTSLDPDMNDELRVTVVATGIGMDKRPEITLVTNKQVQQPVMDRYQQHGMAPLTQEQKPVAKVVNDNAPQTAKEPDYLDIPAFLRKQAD
How it was run: as §1

Staphylococcus aureus [13] = assay: Antimicrobial effect against 3x10^9 CFU/ml methicillin-sensitive Staphylococcus aureus 8325-4 at 4 to 32 times MIC assessed as incidence of colonies growth measured after 24 incubation by large inoculation approach based drug resistance detection method; type: functional, organism-based
How it was run: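 Inoculum count checked on nonselective plates. Incubated at 37 °C and examined after 24 h and daily thereafter. Mutation frequency = colonies on selective plates / total bacteria plated.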

[14] = molecular target: T2, Cell division protein FtsZ (Escherichia coli K-12); assay: Stimulation of Escherichia coli FtsZ self-polymerization at 40 ug/mL by microtiter plate-based light scattering assay
Escherichia coli [15] = assay: Antimicrobial activity against Escherichia coli W4573 incubated for 24 hrs by broth microdilution method; type: functional; conditions: W4573, 24 h
How it was run: (§2)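 CLSI broth microdilution. Log-phase bacteria at 10⁵ CFU/mL were exposed to 2-fold serial dilutions (64 to 0.016 μg/mL) in cation-adjusted Mueller-Hinton broth, 5% defibrinated sheep blood added for Streptococcus. Incubated aerobically 24 h at 37 °C. Growth read as OD600; MIC taken as the lowest concentration giving 90% growth inhibition.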

Enterococcus faecalis [16] = assay: Stimulation of Enterococcus faecalis FtsZ self-polymerization at 40 ug/mL by microtiter plate-based light scattering assay
How it was run: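 Purified E. faecalis FtsZ (10 μM) mixed with compound (0–40 μg/mL) and 1 mM GTP in 50 mM Tris-HCl pH 7.4, 50 mM KCl, 2 mM magnesium acetate, 10 mM CaCl2. Polymerization followed continuously as light scattering (A340) at 25 °C over 400 min.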

[17] = molecular target: T3, Cell division protein FtsZ (Staphylococcus aureus, UniProt P0A031); assay: Binding affinity to Staphylococcus aureus FtsZ expressed in Escherichia coli BL21 (DE3) at 25 degC by fluorescence anisotropy assay
T3 sequence (P0A031 whole entry): T1 sequence (whole entry)
How it was run: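 Intrinsic compound fluorescence anisotropy. Compound at 5 μM was titrated with 0–25 μM FtsZ in 50 mM Tris·HCl pH 7.4, 50 mM KCl, 2 mM magnesium acetate. Samples were incubated 5 min at 25 °C, excited at 245 nm with emission at 318 nm, and G-corrected. Runs were in triplicate and averaged. Kd was obtained by nonlinear least-squares fit. SaFtsZ was expressed in E. coli BL21(DE3) and purified by ammonium sulfate, MonoQ and Superdex-200.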

Escherichia coli [18] = assay: Antimicrobial activity against ESBL producing Escherichia coli ATCC BAA-201 expressing TEM3 lactamase incubated for 24 hrs by broth microdilution method; type: functional; conditions: ATCC BAA-201, 24 h
How it was run: as §2

[19] = molecular target: T4, Cell division protein FtsZ (Escherichia coli K-12, UniProt P0A9A6); assay: Binding affinity to Escherichia coli FtsZ at 25 degC by fluorescence anisotropy assay
T4 sequence (P0A9A6 whole entry): T2 sequence (whole entry)

Escherichia coli [20] = assay: Antimicrobial activity against Escherichia coli N43 expressing AcrAB efflux pump mutant incubated for 24 hrs by broth microdilution method; type: functional; conditions: N43, 24 h
[21] = Binding affinity to Enterococcus faecalis FtsZ at 25 degC by fluorescence anisotropy assay

Sequence of Tubulin beta chain (Sus scrofa) (P02554 whole entry): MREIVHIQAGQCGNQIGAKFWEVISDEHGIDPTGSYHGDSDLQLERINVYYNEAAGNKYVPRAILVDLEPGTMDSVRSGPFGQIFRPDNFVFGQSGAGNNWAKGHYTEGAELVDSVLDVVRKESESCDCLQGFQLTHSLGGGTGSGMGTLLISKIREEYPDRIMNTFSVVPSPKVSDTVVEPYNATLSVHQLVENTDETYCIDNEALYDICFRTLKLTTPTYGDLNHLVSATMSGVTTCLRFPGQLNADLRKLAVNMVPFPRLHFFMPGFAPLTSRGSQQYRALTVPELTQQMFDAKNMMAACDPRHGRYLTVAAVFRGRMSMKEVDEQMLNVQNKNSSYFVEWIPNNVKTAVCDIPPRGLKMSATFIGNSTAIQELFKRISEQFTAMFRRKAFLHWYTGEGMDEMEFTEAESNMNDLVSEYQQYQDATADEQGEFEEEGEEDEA

SMILES	MIC (Staphylococcus aureus [3]) [mg/L]	MIC (Enterococcus faecalis [4]) [mg/L]	MIC (Staphylococcus aureus [5]) [mg/L]	MIC (Staphylococcus aureus [6]) [mg/L]	MIC (Staphylococcus aureus [7]) [mg/L]	MIC (Enterococcus faecalis [8]) [mg/L]	Activity [9]	other results
COC(=O)Nc1nc2cc(C(=O)c3cccs3)ccc2[nH]1	–	–	–	–	–	–	–	inhibition [1]: Active
CC[C@H]1OC(=O)[C@H](C)[C@@H](O[C@H]2C[C@@](C)(OC)[C@@H](O)[C@H](C)O2)[C@H](C)[C@@H](O[C@@H]2O[C@H](C)C[C@H](N(C)C)[C@H]2O)[C@](C)(O)C[C@@H](C)C(=O)[C@H](C)[C@@H](O)[C@]1(C)O [ERYTHROMYCIN]	> 64	1 (≈ 1.36 µM)	> 64	0.25 (≈ 0.341 µM)	0.125 (≈ 0.17 µM)	> 64	–	MBC (Staphylococcus aureus [2]): 32 mg/L (≈ 43.6 µM)
Cc1onc(-c2ccccc2Cl)c1C(=O)N[C@@H]1C(=O)N2[C@@H]1SC(C)(C)[C@@H]2C(=O)[O-].[Na+] [OXACILLIN SODIUM SALT]	> 64	8	> 64	0.25	0.063	64	inactive	–
Nc1nc(=O)c2ncn([C@@H]3O[C@H](COP(=O)(O)OP(=O)(O)OP(=O)(O)O)[C@@H](O)C3O)c2[nH]1 (single isomer, unassigned)	–	–	–	–	–	–	–	Activity [10]: Dose-dependent effect; Activity (Enterococcus faecalis [11]): Dose-dependent effect; Activity [12]: Dose-dependent effect
CO[C@H]1/C=C/O[C@@]2(C)Oc3c(C)c(O)c4c(O)c(c(/C=N/N5CCN(C)CC5)c(O)c4c3C2=O)NC(=O)/C(C)=C\C=C\[C@H](C)[C@H](O)[C@@H](C)[C@@H](O)[C@@H](C)[C@H](OC(C)=O)[C@@H]1C	–	–	–	–	–	–	–	Activity (Staphylococcus aureus [13]): inactive
CC(C)(C)c1ccc(-c2cc(CNC(=N)N)ncn2)cc1	32 (≈ 113 µM)	> 64	64 (≈ 226 µM)	32 (≈ 113 µM)	64 (≈ 226 µM)	> 64	inactive	Activity [14]: inactive; MIC (Escherichia coli [15]): > 64 mg/L; Activity (Enterococcus faecalis [16]): inactive; Kd [17]: Not Active; MIC (Escherichia coli [18]): > 64 mg/L; Kd [19]: Not Active; MIC (Escherichia coli [20]): 32 mg/L (≈ 113 µM); Kd [21]: Not Active
